High-throughput results: PubChem BioAssay, several laboratories
CASP6 VEID inh: caspase-6 (human) enzyme inhibition; purified caspase-6, Z-VEID-R110 cleavage fluorescence; inhibition, % at 12.5 µM; 350,000 compounds, 0.53% hits; AID 686996;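 active = mean inhibition across replicates at least about 35%, with every replicate also reaching that limit, limit read from the data; inconclusive = only one of the two criteria met; inactive = neither criterion met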;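 note: 0% = median of neutral control wells and 100% = no fluorescence left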
Target sequence (P55212 24-179 limits assumed): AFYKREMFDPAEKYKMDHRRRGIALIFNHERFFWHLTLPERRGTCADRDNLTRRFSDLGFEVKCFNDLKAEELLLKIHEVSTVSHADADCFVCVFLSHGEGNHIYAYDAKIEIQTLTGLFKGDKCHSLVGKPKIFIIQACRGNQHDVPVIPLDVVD
Target sequence (P55212 194-293 limits assumed): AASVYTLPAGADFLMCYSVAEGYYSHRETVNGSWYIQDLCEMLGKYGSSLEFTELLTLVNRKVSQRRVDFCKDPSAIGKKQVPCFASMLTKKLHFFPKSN
Vif imaging: blocks HIV Vif function. HEK293T cells, Vif self-association by quenched fluorescence, imaging, 24 h. inhibition, % at 7.49 µM. 340,000 compounds, 0.35% hits. AID 602346; in the data active = inhibition above about 50%, passing the limit was not always enough; inconclusive = no clear call, values can overlap the other calls; inactive = below about 31%
T cell HTS: modulates CD8 T cell binding to vesicles; 330,000 compounds, 0.068% hits; 2C CD8+ T cell-vesicle binding, flow cytometry; active compounds read low; response (vesicle binding), % at 7 µM;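 active = response, share of CD8 T cells binding vesicles, and their 90th percentile fluorescence all below set limits, cut at about 80% in these data, passing the limit was not always enough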;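 note: values below 100% mean blocked vesicle binding to the CD8+ T cells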
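Material: 2C TCR transgenic mouse naive CD8+ T cells, MACS-purified. Also added: QL9-charged Drosophila Ld/ICAM-1/B7-1 vesicles. Timing: binding 1.5 h at 37 °C. Measured by: high-throughput flow cytometry with anti-B7-1 and anti-CD8 staining. Read-out: percent CD8+ FL2 mean versus row control. Controls: Unloaded micro-vesicles (low), QL9 vesicles with 0.7% DMSO (high).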
Myeloid diff 2: myeloid differentiation induction; ER-HoxA9 myeloid progenitors, lysozyme-GFP differentiation, flow cytometry; calls only at 10 µM; 360,000 compounds, 1% hits; AID 624256;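 active = normalized GFP-positive differentiation at or above the plate's own cutoff, the solvent-only control mean plus 3 SD; inconclusive = no clear call, values can overlap the other calls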;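 note: cells exposed to compound for four days before flow analysis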
Starred values were filed as active, the others as inactive. In the library only some 1.4% were active in any assay of this set; here they are far more common.

For O=C(NCC1CCCO1)c1ccccc1-c1nc(-c2ccccc2F)no1 (configuration not stated) the results were CASP6 VEID inh 2.1, Vif imaging 1.4, T cell HTS 319.5 and Myeloid diff 2 inactive.
Screening COC(=O)C[C@H]1CC[C@@H]2[C@@H](COc3ccc(NC(=O)c4cccc(OC)c4)cc3C(=O)N2C)O1 returned CASP6 VEID inh 0.8.
For Cc1ccc(S(=O)(=O)Nc2ccc3c(c2)C(=O)N([C@@H](C)CO)C[C@@H](C)[C@@H](CN(C)C(=O)CCC(F)(F)F)OCCCC[C@@H](C)O3)cc1 the results were CASP6 VEID inh -0.4.
For Cc1[nH]c2ccccc2c1C(=O)C(C)OC(=O)c1ccc(NC(=O)CC#N)cc1 (configuration not stated) the results were CASP6 VEID inh -1.2, Vif imaging -2.8, T cell HTS 404.6 and Myeloid diff 2 active.
`Cc1ccc(-c2csc(NC(=O)/C=C/c3ccco3)c2C(=O)O)cc1` gave CASP6 VEID inh 75.4*, Vif imaging -12.6, T cell HTS 127.4 and Myeloid diff 2 inactive.
`CCOC(=O)NC1(C(F)(F)F)N=C(c2ccccc2)NC1=O` (configuration not stated) gave Vif imaging 3.0, T cell HTS 181.0 and Myeloid diff 2 inactive.
`c1ccc(CNc2ncnc3c2cnn3Cc2ccccc2)cc1` gave CASP6 VEID inh 1.5, Vif imaging 3.9, T cell HTS 200.9 and Myeloid diff 2 active.
`C[C@@H]1CN([C@H](C)CO)C(=O)c2cc(C#CC3CCCCC3)cnc2O[C@@H]1CN(C)S(C)(=O)=O` gave CASP6 VEID inh 1.9.
For CN(C)c1ccc(/C=C2\SC(=S)N(Nc3ncc(C(F)(F)F)cc3Cl)C2=O)cc1 the results were T cell HTS 595.4 and Myeloid diff 2 active.
O=Nc1c(O)ccc2cc(S(=O)(=O)O)ccc12 was read as Vif imaging -4.7 and Myeloid diff 2 inactive.
For O=C(N/N=C/c1ccc2c(c1)OCO2)c1ccc(COc2cccc3cccnc23)cc1 the results were CASP6 VEID inh -1.1, Vif imaging -1.6, T cell HTS 568.3 and Myeloid diff 2 active.
Screening CCN1C(=O)Nc2cccc3cccc1c23 returned CASP6 VEID inh -0.6, Vif imaging 8.2, T cell HTS 238.3 and Myeloid diff 2 inactive.
`Cc1cc(C)n(-c2ccn(Cc3ccc(Cl)cc3Cl)c(=O)n2)n1` gave Vif imaging -23.6, T cell HTS 174.6 and Myeloid diff 2 active.
For C[C@@H]1CN([C@H](C)CO)C(=O)c2cccc(NC(=O)Nc3ccccc3)c2O[C@@H]1CN(C)Cc1ccccc1 the results were CASP6 VEID inh 0.7.
`COC(=O)c1ccccc1NC(=O)C1CCCO1` (configuration not stated) gave Vif imaging -1.0, T cell HTS 387.1 and Myeloid diff 2 active.
Nc1ccc2c(S(=O)(=O)O)cccc2c1S(=O)(=O)O was read as CASP6 VEID inh 8.5, Vif imaging -2.0 and Myeloid diff 2 inactive.
For S=c1[nH]ccn1-c1cccc(Cl)c1Cl the results were CASP6 VEID inh -3.2, Vif imaging 52.4*, T cell HTS 643.0 and Myeloid diff 2 inactive.
Screening O=C(O)CCC(=O)OCCc1cc2ccccc2c(=O)o1 returned CASP6 VEID inh -1.1, Vif imaging -4.7, T cell HTS 245.2 and Myeloid diff 2 inactive.
O=C(NCCc1ccc(Cl)cc1)c1ccc2nc[nH]c2c1 was read as CASP6 VEID inh 4.6, Vif imaging -4.4, T cell HTS 217.0 and Myeloid diff 2 inactive.
`COC(=O)c1c(CC[C@@H](CO)NC(=O)N[C@@H](Cc2ccccc2)Cn2cc(-c3ccccc3)nn2)oc(C(=O)N2CCOCC2)c1C(=O)OC` gave CASP6 VEID inh -2.8.
For CCC(=O)Nc1ccc2c(c1)OC[C@H](C)N(Cc1cccnc1)C[C@H](C)[C@@H](OC)CN(C)C2=O the results were CASP6 VEID inh -0.5.
For Cc1noc(C)c1NC(=O)N(C)C[C@H]1Oc2c(NC(=O)CCCCCC(=O)Nc3ccccc3N)cccc2C(=O)N([C@H](C)CO)C[C@@H]1C the results were CASP6 VEID inh 0.1.
`Cc1csc(=O)n1CCC(=O)OCc1nnc(-c2ccccc2)o1` gave CASP6 VEID inh -1.0, Vif imaging -8.1, T cell HTS 293.2 and Myeloid diff 2 inactive.
`Cn1c(=O)c2c(nc(NCC3CCCC(CN)C3)n2Cc2ccc(Cl)cc2Cl)n(C)c1=O` (configuration not stated) gave CASP6 VEID inh -17.0, Vif imaging 51.2*, T cell HTS 946.6 and Myeloid diff 2 inconclusive.
`CCCC(=O)N1CCC2(CC1)CN(C(=O)CC1CC1)[C@@H](CO)c1c2c2ccc(OC)cc2n1C` gave CASP6 VEID inh -1.3.
For Cc1onc(-c2ccccc2)c1C(=O)N(Cc1ccco1)Cc1cccs1 the results were CASP6 VEID inh 46.6*, Vif imaging -3.8 and Myeloid diff 2 inactive.
OCCNc1ncnc2c1cnn2Cc1ccccc1 was read as CASP6 VEID inh -3.2, T cell HTS 197.1 and Myeloid diff 2 inactive.
`Cc1ccc(-c2nnn(CC(=O)N(CC(=O)NC3CCCC3)c3cnc4ccccc4c3)n2)o1` gave Vif imaging -6.1, T cell HTS 483.2 and Myeloid diff 2 active.
`CC(C)c1cc(=O)oc2c3c4c(cc12)CCCN4CCC3` gave Vif imaging -1.2, T cell HTS 264.0 and Myeloid diff 2 inactive.
CC(Sc1nc2ccccc2[nH]1)C(=O)NC1CCCCC1C (configuration not stated) was read as CASP6 VEID inh 2.1, Vif imaging -1.2, T cell HTS 49.0* and Myeloid diff 2 inactive.
`CC1CC(C)CN(C(=O)c2ccc(S(=O)(=O)N3CC(C)CC(C)C3)cc2)C1` (configuration not stated) gave CASP6 VEID inh 4.7, Vif imaging -1.5, T cell HTS 179.5 and Myeloid diff 2 inactive.
C[C@@H]1CN([C@@H](C)CO)C(=O)c2cccc(NC(=O)Nc3ccccc3)c2O[C@@H]1CN(C)S(=O)(=O)c1ccc(Cl)cc1 was read as CASP6 VEID inh 1.0.
Screening Cc1ccc(/C=C2\CCOC2=O)cc1 returned CASP6 VEID inh -0.7, Vif imaging -4.0, T cell HTS 166.5 and Myeloid diff 2 inactive.
For O=C(NC1CCCC1)C1CCCN1C(=O)Nc1ccc(Cl)cc1 (configuration not stated) the results were T cell HTS 0.0* and Myeloid diff 2 inactive.
`CC1CCCC(C)N1C(=O)CSc1nnc(NC(=O)c2cccs2)s1` (configuration not stated) gave Vif imaging 108.5*, T cell HTS 284.2 and Myeloid diff 2 inactive.
Screening COc1ccc2c(c1)N(C)/C(=C1/SC(=NCc3ccccc3)N(c3ccccc3)C1=O)S2 returned Vif imaging 170.3*, T cell HTS 162.7 and Myeloid diff 2 inactive.
`O=C(CSc1cccc[n+]1[O-])Nc1ccc(Cl)cc1F` gave CASP6 VEID inh 37.3*, Vif imaging 9.7, T cell HTS 387.4 and Myeloid diff 2 inactive.
`COc1cc(/C=C2\CCc3c2nc2ccccc2c3C(=O)O)cc(OC)c1OC` gave CASP6 VEID inh 49.1*, Vif imaging 9.5, T cell HTS 450.7 and Myeloid diff 2 inactive.
